Experimental data reported in publication PMC5388221 (Drug Design, Development and Therapy, 2017).
Like-named read-outs stand apart in the source and are kept apart here.

What was measured:
[1] = tested on: intracellular amastigotes of T. cruzi (Y strain); assay: Effect against intracellular parasites in infected cardiac cell cultures; assay type: cell-based, Trypanosoma cruzi; details: for SI (LC50/EC50), intracellular amastigotes: LC50 on cardiac cells at 48 h, 48 h/37°C
In short: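 T. cruzi Y strain infects primary embryonic Swiss mouse cardiac cells (parasite:host 10:1, 24 h), which are then washed. Cells are exposed to test compound (0.043–3.5 µM) for 48 h at 37°C in 5% CO2, then Bouin-fixed and Giemsa-stained. Infective index is % infected cells × mean parasites per infected cell; EC50 is 50% index reduction versus untreated. SI = 48 h MTT LC50 (uninfected cells)/EC50.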

[2] = tested on: bloodstream trypomastigotes (BTs) of T. cruzi (Y strain); assay: Trypanocidal assay against bloodstream trypomastigotes; assay type: cell-based, Trypanosoma cruzi; details: for SI (LC50/EC50), BTs: LC50 on cardiac cells at 24 h, BTs 24 h/37°C; for EC50: read-out: EC50 (µM), BTs
In short: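 Bloodstream trypomastigotes come from Swiss mice at peak parasitemia. They are incubated at 5×10^6/mL in RPMI 1640 plus 10% fetal bovine serum with serial dilutions of test compound (0.001–10.6 µM) for 24 h at 37°C. Motile live parasites are counted by light microscopy in a Neubauer chamber; EC50 is a 50% drop versus untreated. SI = 24 h MTT LC50 on uninfected mouse cardiac cells/EC50.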

[3] = tested on: intracellular amastigotes of T. cruzi (Y strain); details: read-out: EC50, infection of T. cruzi-infected CCs; after 48 h of treatment; cited from earlier work
[4] = fast plasmatic clearance profile; cited from earlier work

| Compound | SI (LC50/EC50), intracellular amastigotes [1] | SI (LC50/EC50), BTs [2] | EC50 ([2]; 24 h/37°C, Y strain) | EC50 ([1]; Trypanosoma cruzi, 48 h, read-out: EC50 (µM), intracellular amastigotes) | EC50 ([2]; Trypanosoma cruzi, 24 h) | EC50 [3] | Half-life [4] |
| --- | --- | --- | --- | --- | --- | --- | --- |
| 2,5-Bis[2-(2,2,2-trifluoroethoxy)-4-(2-pyridylimino)aminophenyl]furan [DB1959] | 1.6 | 45 | 0.078 ± 0.01 µM | – | – | – | – |
| O=C(Cn1ccnc1[N+](=O)[O-])NCc1ccccc1 [Bz, benznidazole, reference compound] | >360 | >77 | – | 3.7 ± 1.72 µM | 12.9 ± 1.93 µM | – | – |
| 2,5-Bis[2-isobutoxy-4-(2-pyridylimino) aminophenyl]furan hydrochloride [DB1890B] | 9.7 | 760 | 0.014 ± 0.007 µM | – | – | 900 nM | – |
| 2,5-Bis[2-isopropoxy-4-(2-pyridylimino) aminophenyl]thiophene [DB1957] | 6 | 17 | 0.068 ± 0.0014 µM | – | – | – | – |
| CC1CS(=O)(=O)CCN1/N=C/c1ccc([N+](=O)[O-])o1 (stereo not shown) [nifurtimox] | – | – | – | – | – | – | 3 h |
| CC(C)Oc1cc(NC(=N)c2ccccn2)ccc1-c1ccc(-c2ccc(NC(=N)c3ccccn3)cc2OC(C)C)s1 [DB1867, reference compound] | – | – | – | – | – | 58 nM | – |
